Measured values reported in ChEMBL document CHEMBL1140222, “Identification of G protein-coupled receptor 120-selective agonists derived from PPARgamma agonists” (J Med Chem, 2008).
The source made the active and inactive calls. No cut-off for these calls is given here.

Key:
[1] = biological target: T1, Free fatty acid receptor 4 (Homo sapiens) (UniProt Q5NUL3); assay: Agonist activity at human GPR120-G-alpha-16 fusion protein expressed in Flp-in HEK293 cells assessed as effect on intracellular calcium concentration at 10 uM by FLIPR assay relative to […]; type: functional, cell-based
T1 sequence (whole entry): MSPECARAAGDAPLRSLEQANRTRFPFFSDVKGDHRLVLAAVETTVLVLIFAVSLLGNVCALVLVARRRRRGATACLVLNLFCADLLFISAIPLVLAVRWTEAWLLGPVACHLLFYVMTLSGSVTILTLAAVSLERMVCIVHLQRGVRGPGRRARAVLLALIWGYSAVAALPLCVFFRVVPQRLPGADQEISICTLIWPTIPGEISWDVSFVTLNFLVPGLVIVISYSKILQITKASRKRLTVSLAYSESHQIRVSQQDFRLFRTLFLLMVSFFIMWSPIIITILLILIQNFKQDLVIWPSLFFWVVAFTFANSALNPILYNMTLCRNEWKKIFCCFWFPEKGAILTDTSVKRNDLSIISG
Summary of the method: (§1)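 FLIPR fluorometric measurement of intracellular Ca2+ in HEK293 cells expressing human GPR40 or human GPR120. Test compound at 10 µM; response expressed as percent of that evoked by 10 µM α-linolenic acid reference. Means of at least three experiments.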

[2] = biological target: T2, Free fatty acid receptor 1 (Homo sapiens, UniProt O14842); assay: Agonist activity at human GPR40 expressed in T-REx HEK293 cells assessed as effect on intracellular calcium concentration at 10 uM by FLIPR assay relative to […]; type: functional, cell-based; summary of the method: as §1
[3] = biological target: T3, Free fatty acid receptor 4 (Homo sapiens, UniProt Q5NUL3); assay: Agonist activity at human GPR120-G-alpha-16 fusion protein expressed in Flp-in HEK293 cells assessed as effect on intracellular calcium concentration by FLIPR assay; type: functional, cell-based
T3 sequence (Q5NUL3 whole entry): T1 sequence (whole entry)
Summary of the method: (§2)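 Intracellular Ca2+ rise read by FLIPR in HEK293 cells expressing human GPR120 or human GPR40; EC50 values derived from concentration–response, means of at least three experiments.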

[4] = biological target: T2, Free fatty acid receptor 1; assay: Agonist activity at human GPR40 expressed in T-REx HEK293 cells assessed as effect on intracellular calcium concentration by FLIPR assay; type: functional, cell-based; summary of the method: as §2
Homo sapiens = species on record: Homo sapiens; assay: Selectivity index, ratio of EC50 for human GPR40 to EC50 for human GPR120
Summary of the method: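 Selectivity index computed as EC50 at GPR40 divided by EC50 at GPR120, both from FLIPR Ca2+ assays in HEK293 cells expressing each human receptor; EC50 means of at least three experiments.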

HEK293 = assay: Agonist activity at PPAR expressed in HEK293 cells at 10 to 100 uM after 12 to 16 hrs by luciferase-beta galactosidase transactivation assay; type: functional, cell-based

T2 sequence (O14842 whole entry, the tested form may be a part): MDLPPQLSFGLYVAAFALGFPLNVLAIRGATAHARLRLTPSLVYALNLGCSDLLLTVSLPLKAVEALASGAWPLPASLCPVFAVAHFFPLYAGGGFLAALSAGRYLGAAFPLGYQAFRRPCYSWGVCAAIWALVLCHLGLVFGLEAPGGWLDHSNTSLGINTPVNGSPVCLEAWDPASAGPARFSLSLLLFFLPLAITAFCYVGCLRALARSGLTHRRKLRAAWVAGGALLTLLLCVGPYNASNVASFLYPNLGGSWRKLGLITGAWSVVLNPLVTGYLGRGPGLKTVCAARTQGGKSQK

Row | SMILES | Activity [1] | Activity [2] | EC50 [3] | EC50 [4] | Ratio EC50 (Homo sapiens) | Activity (HEK293)
1 | CCCCCCCCCN(CCOc1ccc(CCC(=O)O)cc1)c1ccccn1 | 0% | 121% |  |  |  | 
2 | O=C(O)CCc1ccc(OCCN(c2ccccc2)c2ccccn2)cc1 | 56% | 98% |  |  |  | 
3 | O=C(O)CCCc1ccc(OCCN(c2ccccc2)c2ccccc2)cc1 | 88% | 21% |  |  |  | 
4 | O=C(O)CCCc1ccc(OCCN(c2cccc(F)c2)c2ccccn2)cc1 | 71% | 33% |  |  |  | 
5 | Cc1ccnc(N(CCOc2ccc(CCCC(=O)O)cc2)c2ccccc2)c1 | 81% | 43% |  |  |  | 
6 | CCCN(CCOc1ccc(CCC(=O)O)cc1)c1ccccn1 | 57% | 125% |  |  |  | 
7 | CCN(CCOc1ccc(CCC(=O)O)cc1)c1ccccn1 | 45% | 147% |  |  |  | 
8 | O=C(O)CCCc1ccc(OCCN(c2ccc(F)cc2)c2ccccn2)cc1 | 59% | 23% |  |  |  | 
9 | CCCCCCN(CCOc1ccc(CCC(=O)O)cc1)c1ccccn1 | 31% | 104% |  |  |  | 
10 | O=C(O)CCCc1ccc(OCCN(c2ccccc2)c2nc3ccccc3o2)cc1 | 43% | 8% |  |  |  | 
11 | CC/C=C\C/C=C\C/C=C\CCCCCCCC(=O)O [LINOLENIC ACID] | 100% | 100% | 2.6 µM | 5.2 µM | 2 | 
12 | O=C(O)CCCc1ccc(OCCN(c2ccc3ccccc3c2)c2ccccn2)cc1 | 37% | 27% |  |  |  | 
13 | O=C(O)CCc1ccc(OCCN(c2ccccn2)c2ccccn2)cc1 | 0% | 0% |  |  |  | 
14 | O=C(O)CCCc1ccc(OCCN(c2ccccc2)c2nccs2)cc1 | 106% | 30% | 1.7 µM | 21 µM | 12 | 
15 | Cc1ccc(N(CCOc2ccc(CCCC(=O)O)cc2)c2ccccn2)cc1 | 78% | 26% |  |  |  | 
16 | O=C(O)CCCc1ccc(OCCN(c2ccccc2)c2cccc(Cl)n2)cc1 | 70% | 32% |  |  |  | 
17 | CN(CCOc1ccc(CCC(=O)O)cc1)c1ccccn1 | 0% | 58% |  |  |  | 
18 | O=C(O)CCCc1ccc(OCCN(c2ccccc2)c2ccccn2)cc1 | 115% | 26% | 1.2 µM | 19 µM | 16 | inactive
19 | Cc1cccc(N(CCOc2ccc(CCCC(=O)O)cc2)c2ccccc2)n1 | 81% | 34% |  |  |  | 
20 | CCCCCCCN(CCOc1ccc(CCC(=O)O)cc1)c1ccccn1 | 0% | 99% |  |  |  | 
21 | CCCCN(CCOc1ccc(CCC(=O)O)cc1)c1ccccn1 | 33% | 215% |  |  |  | 
22 | CCCCN(CCOc1ccc(CCCC(=O)O)cc1)c1ccccn1 | 41% | 10% |  |  |  | 
23 | O=C(O)CCCc1ccc(OCCN(c2ccccc2)c2cc(Cl)ccn2)cc1 | 100% | 68% |  |  |  | 
24 | O=C(O)CCCc1ccc(OCCN(c2ccccc2)c2nc3ccccc3s2)cc1 | 73% | 32% |  |  |  | 
25 | O=C(O)CCCc1ccc(OCCN(Cc2ccccc2)c2ccccn2)cc1 | 56% | 26% |  |  |  | 
26 | O=C(O)CCCCc1ccc(OCCN(c2ccccc2)c2ccccn2)cc1 | 58% | 99% |  |  |  | 
27 | O=C(O)CCCc1ccc(OCCN(c2cccnc2)c2ccccn2)cc1 | 65% | 1% |  |  |  | 
